Data from ChEMBL document CHEMBL1144559, “4-Pyridone derivatives as new inhibitors of bacterial enoyl-ACP reductase FabI” (Bioorg Med Chem, 2007).
In brackets after ≈: the same amount, converted by molar mass.

What was measured:
[1] = Inhibition of Escherichia coli DH5-alpha His tagged Fab1; set-up: species or system DH5alpha
Procedure, shortened: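 His-tagged E. coli FabI was expressed in E. coli TOP10 (0.2% arabinose induction), purified on Ni–NTA and eluted with 250 mM imidazole. NADH consumption was read at 340 nm for 10 min at room temperature. IC50 is the concentration giving 50% reduction of absorption.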

[2] = tested on: Staphylococcus aureus; experiment: Antimicrobial activity against Staphylococcus aureus ATCC 29213; assay type: functional
Procedure, shortened: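 Agar dilution on Mueller–Hinton agar with 5% horse blood, twofold serial compound dilutions. About 10^4 CFU per spot inoculated. Plates incubated at 35 °C for 20 h. MIC taken as the lowest concentration preventing visible growth.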

SMILES | IC50 [1] | MIC [2]
Cc1c(Cc2c(Cl)cc(Cl)cc2Cl)c(=O)ccn1Cc1ccccc1 | 1500 nM | 8 µg/mL (≈ 20.4 µM)
COC(=O)c1ccc(Cn2ccc(=O)c(Cc3c(Cl)cccc3Cl)c2C)cc1 | 300 nM | > 128 µg/mL
Cc1[nH]ccc(=O)c1Cc1c(Cl)cccc1Cl | 120000 nM | > 64 µg/mL
CCCCc1cc(=O)c(Cc2c(Cl)cccc2Cl)c(C)[nH]1 | 380 nM | 8 µg/mL (≈ 24.7 µM)
Cc1c(Cc2c(Cl)cccc2Cl)c(=O)ccn1Cc1ccc(N)cc1 | 290 nM | 1 µg/mL (≈ 2.68 µM)
Cc1c(/C=C/c2ccccn2)c(=O)ccn1Cc1ccccc1 | > 100000 nM | 
Cc1c(Cc2c(F)cccc2Cl)c(=O)ccn1Cc1ccccc1 | 390 nM | 2 µg/mL (≈ 5.85 µM)
CCCCc1c(Cc2c(Cl)cccc2Cl)c(=O)ccn1Cc1ccccc1 | 4500 nM | 32 µg/mL (≈ 79.9 µM)
Cc1c(Cc2c(Cl)cccc2Cl)c(=O)ccn1Cc1ccccc1 | 300 nM | 0.5 µg/mL (≈ 1.4 µM)
Cc1c(Cc2c(Cl)cccc2Cl)c(=O)ccn1C | 11000 nM | > 128 µg/mL
Cc1c(Cc2c(Cl)cccc2Cl)c(=O)ccn1Cc1c(Cl)cccc1Cl | 8400 nM | 32 µg/mL (≈ 74.9 µM)
Cc1c(Cc2c(Cl)cccc2Cl)c(=O)ccn1Cc1ccc([N+](=O)[O-])cc1 | 1800 nM | 16 µg/mL (≈ 39.7 µM)
C=Cc1c(C)n(Cc2ccccc2)ccc1=O | > 100000 nM | 
Cc1c(Cc2c(Cl)cccc2Cl)c(=O)ccn1CCCCC(=O)O | 110000 nM | 
CCCCc1c(C)n(Cc2ccccc2)ccc1=O | 61000 nM | > 128 µg/mL
Cc1c(-c2ccccc2)c(=O)ccn1Cc1ccccc1 | 2900 nM | 
Cc1cccc(C)c1Cc1c(C)n(Cc2ccccc2)ccc1=O | 4300 nM | 16 µg/mL (≈ 50.4 µM)

SMILES | IC50 [1] | MIC [2]
CCc1c(Cc2c(Cl)cccc2Cl)c(=O)ccn1Cc1ccccc1 | 780 nM | 8 µg/mL (≈ 21.5 µM)
CCCCCCCCCCn1ccc(=O)c(Cc2c(Cl)cccc2Cl)c1C | 220 nM | 32 µg/mL (≈ 78.4 µM)
Cc1c(Cc2c(F)cccc2F)c(=O)ccn1Cc1ccccc1 | 2700 nM | 4 µg/mL (≈ 12.3 µM)
Cc1c(Cc2c(Cl)cccc2Cl)c(=O)ccn1CC1CCCCC1 | 220 nM | 0.25 µg/mL (≈ 0.686 µM)
CCCCn1ccc(=O)c(Cc2c(Cl)cccc2Cl)c1C | 310 nM | 2 µg/mL (≈ 6.17 µM)
Cc1c(CC2CCCCC2)c(=O)ccn1Cc1ccccc1 | 400 nM | 32 µg/mL (≈ 108 µM)
Cc1c(Cc2c(Cl)cccc2Cl)c(=O)ccn1Cc1ccco1 | 470 nM | 2 µg/mL (≈ 5.74 µM)
Cc1c(Cc2c(Cl)cccc2Cl)c(=O)ccn1CC(C)(C)SCc1cccc(C(F)(F)F)c1 | 1900 nM | 64 µg/mL (≈ 124 µM)
Cc1c(Cc2ccccc2Cl)c(=O)ccn1Cc1ccccc1 | 4200 nM | 64 µg/mL (≈ 198 µM)
Oc1cc(Cl)ccc1Oc1ccc(Cl)cc1Cl [TRICLOSAN] | 510 nM | 0.125 µg/mL (≈ 0.432 µM)
Cc1c(Cc2c(Cl)cccc2Cl)c(=O)ccn1Cc1ccc(C(=O)O)cc1 | 22000 nM | > 128 µg/mL
Cc1[nH]c(CC2CCCCC2)cc(=O)c1Cc1c(Cl)cccc1Cl | 290 nM | 2 µg/mL (≈ 5.49 µM)
Cc1c(CCc2ccccn2)c(=O)ccn1Cc1ccccc1 | > 100000 nM | 
Cc1c(Cc2c(Cl)cccc2Cl)c(=O)ccn1CCCCCO | 1800 nM | 8 µg/mL (≈ 22.6 µM)
Cc1c(Cc2c(Cl)cccc2Cl)c(=O)ccn1Cc1ccc(C(N)=O)cc1 | 2500 nM | 32 µg/mL (≈ 79.7 µM)
Cc1c(Cc2ccc(Cl)cc2Cl)c(=O)ccn1Cc1ccccc1 | 2000 nM | 32 µg/mL (≈ 89.3 µM)
Cc1c(Cc2ccccc2)c(=O)ccn1Cc1ccccc1 | 20000 nM | 64 µg/mL (≈ 221 µM)
